Assay results reported in ChEMBL document CHEMBL3091454, “Improved Cav2.2 Channel Inhibitors through a gem-Dimethylsulfone Bioisostere Replacement of a Labile Sulfonamide” (ACS Med Chem Lett, 2013).

What was measured:
CYP3A4 = CYP3A4 (Homo sapiens, UniProt P08684); assay: Inhibition of CYP3A4 (unknown origin) at 10 uM relative to control; format: ADME
hERG (KCNH2) = hERG (KCNH2) (Homo sapiens, UniProt Q12809); assay: Displacement of [35S]MK-499 from human ERG at 10 uM relative to control; conditions: probe [35S]MK-499
Sequence of hERG (KCNH2) (Q12809 whole entry): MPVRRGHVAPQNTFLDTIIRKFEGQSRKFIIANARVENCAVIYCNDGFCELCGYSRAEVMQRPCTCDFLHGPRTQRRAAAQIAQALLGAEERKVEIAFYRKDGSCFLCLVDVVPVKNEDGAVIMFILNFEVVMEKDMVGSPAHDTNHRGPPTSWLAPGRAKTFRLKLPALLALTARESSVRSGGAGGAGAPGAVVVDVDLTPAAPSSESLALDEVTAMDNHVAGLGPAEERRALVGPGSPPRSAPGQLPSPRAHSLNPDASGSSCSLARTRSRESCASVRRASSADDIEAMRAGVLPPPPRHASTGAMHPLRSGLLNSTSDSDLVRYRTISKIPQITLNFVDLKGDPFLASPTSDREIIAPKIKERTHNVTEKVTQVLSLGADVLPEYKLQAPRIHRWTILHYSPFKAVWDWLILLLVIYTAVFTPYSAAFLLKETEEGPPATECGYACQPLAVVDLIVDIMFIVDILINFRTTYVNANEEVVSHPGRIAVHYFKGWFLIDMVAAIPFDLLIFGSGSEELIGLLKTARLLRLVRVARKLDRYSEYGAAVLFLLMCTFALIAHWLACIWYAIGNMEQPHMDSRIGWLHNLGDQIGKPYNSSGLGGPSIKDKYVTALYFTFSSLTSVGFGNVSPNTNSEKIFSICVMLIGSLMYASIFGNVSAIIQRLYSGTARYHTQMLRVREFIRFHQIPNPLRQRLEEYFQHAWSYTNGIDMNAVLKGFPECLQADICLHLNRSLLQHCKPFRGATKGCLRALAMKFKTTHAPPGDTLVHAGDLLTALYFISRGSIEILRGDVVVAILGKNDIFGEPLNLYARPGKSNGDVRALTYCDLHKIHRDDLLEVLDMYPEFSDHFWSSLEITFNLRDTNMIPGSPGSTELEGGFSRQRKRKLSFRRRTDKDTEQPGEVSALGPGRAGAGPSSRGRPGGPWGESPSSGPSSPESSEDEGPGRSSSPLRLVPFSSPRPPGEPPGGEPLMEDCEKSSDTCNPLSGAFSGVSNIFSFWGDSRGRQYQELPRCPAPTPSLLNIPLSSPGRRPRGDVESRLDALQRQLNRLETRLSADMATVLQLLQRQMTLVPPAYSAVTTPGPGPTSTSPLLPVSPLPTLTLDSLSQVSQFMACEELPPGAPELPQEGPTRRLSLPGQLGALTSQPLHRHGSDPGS
Outline: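 hERG binding assessed by displacement of [35S]MK-499; percent inhibition at 10 μM test compound.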

[1] = target: T1, Nuclear receptor subfamily 1 group I member 2 (Homo sapiens, UniProt O75469); assay: Activation of PXR (unknown origin)
T1 sequence (O75469 whole entry): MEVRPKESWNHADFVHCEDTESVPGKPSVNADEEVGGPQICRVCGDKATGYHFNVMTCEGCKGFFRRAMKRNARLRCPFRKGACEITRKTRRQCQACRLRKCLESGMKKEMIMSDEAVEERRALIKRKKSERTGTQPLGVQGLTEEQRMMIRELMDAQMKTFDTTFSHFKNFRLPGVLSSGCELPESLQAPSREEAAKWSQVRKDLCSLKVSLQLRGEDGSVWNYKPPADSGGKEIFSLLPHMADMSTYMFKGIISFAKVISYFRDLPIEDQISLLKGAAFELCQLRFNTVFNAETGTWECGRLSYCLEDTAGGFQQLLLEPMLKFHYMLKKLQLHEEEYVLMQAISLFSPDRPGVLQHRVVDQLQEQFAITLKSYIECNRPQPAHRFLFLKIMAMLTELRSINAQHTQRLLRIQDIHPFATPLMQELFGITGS

[2] = target: Voltage-dependent N-type calcium channel subunit alpha-1B (Homo sapiens, UniProt Q00975); assay: Inhibition of Cav2.2-mediated calcium influx in HEK cells by FLIPR assay; format: cell-based, HEK293
Sequence of Voltage-dependent N-type calcium channel subunit alpha-1B (Q00975 whole entry): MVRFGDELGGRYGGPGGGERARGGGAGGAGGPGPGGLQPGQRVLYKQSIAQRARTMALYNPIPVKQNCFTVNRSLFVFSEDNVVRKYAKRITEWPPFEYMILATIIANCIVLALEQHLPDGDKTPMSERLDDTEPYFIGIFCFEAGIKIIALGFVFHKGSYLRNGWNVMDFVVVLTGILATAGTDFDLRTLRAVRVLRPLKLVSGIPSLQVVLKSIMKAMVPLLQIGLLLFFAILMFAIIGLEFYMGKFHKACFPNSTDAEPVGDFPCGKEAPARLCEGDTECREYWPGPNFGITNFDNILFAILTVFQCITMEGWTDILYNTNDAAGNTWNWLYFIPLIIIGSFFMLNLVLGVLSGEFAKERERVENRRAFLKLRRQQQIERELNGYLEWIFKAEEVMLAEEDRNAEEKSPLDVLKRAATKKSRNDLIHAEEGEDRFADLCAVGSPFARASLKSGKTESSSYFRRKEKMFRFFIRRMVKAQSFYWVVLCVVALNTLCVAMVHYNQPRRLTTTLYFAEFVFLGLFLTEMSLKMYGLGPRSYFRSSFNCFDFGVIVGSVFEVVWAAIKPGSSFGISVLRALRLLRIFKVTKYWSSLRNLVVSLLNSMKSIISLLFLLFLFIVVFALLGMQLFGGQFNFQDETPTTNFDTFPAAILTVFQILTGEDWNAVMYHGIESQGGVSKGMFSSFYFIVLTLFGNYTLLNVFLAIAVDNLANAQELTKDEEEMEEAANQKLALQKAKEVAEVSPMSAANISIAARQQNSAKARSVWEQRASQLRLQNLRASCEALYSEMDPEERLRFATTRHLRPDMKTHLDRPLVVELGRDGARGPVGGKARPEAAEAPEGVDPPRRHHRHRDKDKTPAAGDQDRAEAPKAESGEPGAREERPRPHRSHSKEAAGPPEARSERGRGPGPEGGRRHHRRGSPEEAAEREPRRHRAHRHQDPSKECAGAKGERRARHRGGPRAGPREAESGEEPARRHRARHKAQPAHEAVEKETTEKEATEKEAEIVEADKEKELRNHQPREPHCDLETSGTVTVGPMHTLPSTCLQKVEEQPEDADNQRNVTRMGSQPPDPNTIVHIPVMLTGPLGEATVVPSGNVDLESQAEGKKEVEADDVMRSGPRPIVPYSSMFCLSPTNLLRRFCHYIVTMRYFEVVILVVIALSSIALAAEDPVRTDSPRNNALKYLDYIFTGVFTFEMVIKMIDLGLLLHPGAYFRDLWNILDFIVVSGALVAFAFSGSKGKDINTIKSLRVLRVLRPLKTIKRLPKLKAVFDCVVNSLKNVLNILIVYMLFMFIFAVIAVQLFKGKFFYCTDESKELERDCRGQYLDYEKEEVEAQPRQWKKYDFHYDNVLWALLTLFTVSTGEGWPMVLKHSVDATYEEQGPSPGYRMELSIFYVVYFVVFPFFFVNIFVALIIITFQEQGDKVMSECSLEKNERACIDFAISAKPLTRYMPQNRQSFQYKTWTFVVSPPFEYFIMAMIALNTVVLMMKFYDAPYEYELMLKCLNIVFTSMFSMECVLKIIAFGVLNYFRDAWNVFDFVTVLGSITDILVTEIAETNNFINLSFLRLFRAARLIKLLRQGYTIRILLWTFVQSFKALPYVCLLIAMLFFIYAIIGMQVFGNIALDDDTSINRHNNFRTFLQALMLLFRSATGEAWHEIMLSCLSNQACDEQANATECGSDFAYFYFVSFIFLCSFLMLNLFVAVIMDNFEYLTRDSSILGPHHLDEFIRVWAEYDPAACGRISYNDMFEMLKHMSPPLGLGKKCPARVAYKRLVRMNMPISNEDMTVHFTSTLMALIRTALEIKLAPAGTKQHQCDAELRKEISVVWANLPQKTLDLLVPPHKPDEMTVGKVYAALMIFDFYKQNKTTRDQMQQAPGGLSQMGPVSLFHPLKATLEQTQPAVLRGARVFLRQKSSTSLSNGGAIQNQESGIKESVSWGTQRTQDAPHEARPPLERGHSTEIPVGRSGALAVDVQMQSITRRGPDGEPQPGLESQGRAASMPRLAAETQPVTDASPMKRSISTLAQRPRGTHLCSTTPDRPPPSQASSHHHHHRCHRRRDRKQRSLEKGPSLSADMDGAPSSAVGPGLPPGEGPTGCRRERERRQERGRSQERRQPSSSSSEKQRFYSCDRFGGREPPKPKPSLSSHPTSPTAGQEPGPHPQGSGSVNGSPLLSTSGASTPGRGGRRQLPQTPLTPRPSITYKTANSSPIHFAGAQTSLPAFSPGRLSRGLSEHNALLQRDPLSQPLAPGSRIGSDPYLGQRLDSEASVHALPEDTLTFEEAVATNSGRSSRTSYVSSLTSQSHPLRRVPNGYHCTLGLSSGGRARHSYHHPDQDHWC
Outline: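 Cav2.2 calcium-influx FLIPR assay; compounds screened for percent inhibition at single concentration, active ones titrated for IC50; values averaged over n ≥ 3.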

Liver microsome [3] = assay: Drug metabolism in human liver microsomes assessed as 3-(trifluoromethyl)-benzenesulfonamide level after 1 hr in presence of NADPH; format: ADME
Liver microsome [4] = assay: Drug metabolism in rat liver microsomes assessed as 3-(trifluoromethyl)-benzenesulfonamide level after 1 hr in presence of NADPH; format: ADME
[5] = Metabolic stability in human liver microsomes assessed as compound remaining at 10 uM after 1 hr in presence of NADPH; format: ADME; conditions: read-out: Stability
Outline: (§1)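 Liver microsomes (rat or human) incubated with compound and NADPH for 1 h; percent of parent remaining. Table footnote gives 10 μM compound, 1 mM NADPH, 1 mg/mL protein; text gives 1 μM substrate, 1 mg/mL protein.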

[6] = Metabolic stability in rat liver microsomes assessed as compound remaining at 10 uM after 1 hr in presence of NADPH; format: ADME; conditions: read-out: Stability; outline: as §1
[7] = Fraction unbound in 100% rat plasma; format: ADME, cell-free
Outline: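 Unbound fraction measured in 100% rat plasma.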

Rattus norvegicus [8] = assay: Antinociceptive activity in rat inflammatory pain model assessed as reversal of CFA-induced mechanical allodynia at 10 mg/kg, po after 3 hrs; format: functional
Outline: (§2)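 Rats given intraplantar complete Freund's adjuvant in the hind paws to induce inflammatory pain; mechanical allodynia assessed 1 and 3 h after a single oral dose. Percent reversal per rat calculated as (postdose − predose)/(preinjury − predose), averaged over n = 6 rats.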

Rattus norvegicus [9] = assay: Antinociceptive activity in rat inflammatory pain model assessed as reversal of CFA-induced mechanical allodynia at 10 mg/kg, po after 1 hr; format: functional; outline: as §2
[10] = Half life in rat at 3 mg/kg, po and 1 mg/kg, iv; format: ADME, organism-based; conditions: in vivo
Outline: (§3)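 Rats dosed 3 mg/kg orally and 1 mg/kg intravenously; PK parameters derived from whole-blood concentrations. Normalized oral AUC given in μM·h·kg/mg, clearance in mL/min/kg, plus half-life and oral bioavailability.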

[11] = Clearance in rat at 3 mg/kg, po and 1 mg/kg, iv; format: ADME, organism-based; conditions: in vivo; outline: as §3
[12] = Oral bioavailability in rat at 3 mg/kg; format: ADME, organism-based; conditions: in vivo; outline: as §3
MDR1 (ABCB1) = MDR1 (ABCB1) (Homo sapiens, UniProt P08183); assay: Activity at human MDR1 expressed in MDCK2 cells assessed as apparent permeability by LC/MS/MS analysis; format: ADME, cell-based, MDCK-II; conditions: MDCK-MDR1
Rattus norvegicus [13] = assay: Normalized AUC in rat whole blood at 3 mg/kg, po; format: ADME, organism-based; parameters: dose 3 mg/kg, route oral; conditions: in vivo; outline: as §3
Rattus norvegicus [14] = assay: Antinociceptive activity in rat inflammatory pain model assessed as reversal of CFA-induced mechanical allodynia at 30 mg/kg, po after 3 hrs; format: functional; outline: as §2
Rattus norvegicus [15] = assay: Antinociceptive activity in rat inflammatory pain model assessed as reversal of CFA-induced mechanical allodynia at 30 mg/kg, po after 1 hr; format: functional; outline: as §2
Rattus norvegicus [16] = assay: Normalized AUC in rat whole blood assessed as 3-(trifluoromethyl)-benzenesulfonamide level at 3 mg/kg, po; format: ADME, organism-based; parameters: dose 3 mg/kg, route oral; conditions: in vivo
Outline: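 Rats given a single 3 mg/kg oral dose of parent; whole-blood levels of parent and sulfonamide metabolite followed over time, n = 2 rats. Metabolite AUC normalized to dose (μM·h·kg/mg).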

Sequence of CYP3A4 (P08684 whole entry): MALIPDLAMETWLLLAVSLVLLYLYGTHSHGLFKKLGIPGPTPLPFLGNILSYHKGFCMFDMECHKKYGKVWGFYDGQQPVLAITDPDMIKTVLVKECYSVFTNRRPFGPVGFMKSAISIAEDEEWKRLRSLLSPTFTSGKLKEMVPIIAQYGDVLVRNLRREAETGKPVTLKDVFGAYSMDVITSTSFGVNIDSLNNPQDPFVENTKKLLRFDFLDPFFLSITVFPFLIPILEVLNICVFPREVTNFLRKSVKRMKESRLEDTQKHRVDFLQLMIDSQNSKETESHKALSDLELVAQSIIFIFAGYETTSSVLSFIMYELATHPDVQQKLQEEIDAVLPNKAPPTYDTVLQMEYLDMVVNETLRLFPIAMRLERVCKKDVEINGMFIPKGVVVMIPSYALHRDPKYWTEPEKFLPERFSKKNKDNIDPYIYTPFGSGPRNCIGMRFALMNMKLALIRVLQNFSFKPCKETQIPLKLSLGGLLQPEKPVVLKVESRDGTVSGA

Row | inhibition at 10 µM (CYP3A4) | EC50 [1] | IC50 [2] | Drug metabolism (Liver microsome [3]) | Drug metabolism (Liver microsome [4]) | remaining at 1 h, 10 µM [5] | remaining at 1 h, 10 µM [6] | Compound | other results
1 | 69% | 2700 nM | 340 nM | – | – | – | – | CS(=O)(=O)c1ccc(Cl)c(C(=O)N2CCC(N(C3CC3)S(=O)(=O)c3cccc(C(F)(F)F)c3)CC2)c1 | inhibition at 10 µM (hERG (KCNH2)): 49%
2 | – | – | 270 nM | 0.45 µM | 0.04 µM | 78% | 72% | CS(=O)(=O)c1ccc(C(=O)N2CC(N(C3CC3)S(=O)(=O)c3cccc(C(F)(F)F)c3)C2)c(C(F)(F)F)c1 | –
3 | – | – | 370 nM | – | – | – | – | CS(=O)(=O)c1ccc(F)cc1C(=O)N1CCC(N(C2CC2)S(=O)(=O)c2cccc(C(F)(F)F)c2)C1 (racemic) | –
4 | 59% | 5000 nM | 670 nM | – | – | – | – | CS(=O)(=O)c1ccc(C#N)cc1C(=O)N1CCC(N(C2CC2)S(=O)(=O)c2cccc(C(F)(F)F)c2)CC1 | inhibition at 10 µM (hERG (KCNH2)): 41%
5 | – | – | 370 nM | – | – | – | – | CC(C1CCN(C(=O)c2ccc(S(C)(=O)=O)cc2OC(F)(F)F)CC1)S(=O)(=O)c1cccc(C(F)(F)F)c1 (stereo in doubt; 30 en-2) | –
6 | – | – | 470 nM | 1.16 µM | 0.08 µM | 30% | 3.4% | CCN(C1CCN(C(=O)c2ccccc2OC(F)(F)F)CC1)S(=O)(=O)c1cccc(C(F)(F)F)c1 | –
7 | – | > 30000 nM | 92 nM | – | – | 62% | 73% | CC(C)(C1CCN(C(=O)c2ccc(S(C)(=O)=O)cc2OC(F)(F)F)CC1)S(=O)(=O)c1cccc(C(F)(F)F)c1 | fraction unbound [7]: 0.013; Efficacy (Rattus norvegicus [8]): 30%; Efficacy (Rattus norvegicus [9]): 21%; half-life [10]: 2.3 h; clearance [11]: 27 mL/min/kg; bioavailability [12]: 95%; Papp (MDR1 (ABCB1)): 35 ×10⁻⁶ cm/s; AUC/dose (Rattus norvegicus [13]): 0.97 µM·kg·h/mg
8 | – | – | 190 nM | – | – | – | – | CS(=O)(=O)c1ccc(F)cc1C(=O)N1CCC2(CCN(S(=O)(=O)c3cccc(C(F)(F)F)c3)CC2)C1 | –
9 | 75% | – | – | 0.03 µM | 0.01 µM | – | – | CS(=O)(=O)c1ccc(F)cc1C(=O)N1CCC(N(C2CC2)S(=O)(=O)c2cccc(C(F)(F)F)c2)CC1 | Efficacy (Rattus norvegicus [8]): 38%; Efficacy (Rattus norvegicus [9]): 43%
10 | – | – | 460 nM | 0.95 µM | 0.08 µM | 26% | 18% | CN(C1CCN(C(=O)c2ccccc2S(C)(=O)=O)CC1)S(=O)(=O)c1cccc(C(F)(F)F)c1 | –
11 | 61% | 1900 nM | 760 nM | – | – | – | – | NC(=O)c1ccc(C(=O)N2CCC(N(C3CC3)S(=O)(=O)c3cccc(C(F)(F)F)c3)CC2)c(C(F)(F)F)c1 | inhibition at 10 µM (hERG (KCNH2)): 32%
12 | – | – | 430 nM | – | – | – | – | C[C@H]1[C@H](N(C2CC2)S(=O)(=O)c2cccc(C(F)(F)F)c2)CN1C(=O)c1cc(F)ccc1S(C)(=O)=O (racemic) | –
13 | – | – | > 10000 nM | – | – | – | – | NS(=O)(=O)c1cccc(C(F)(F)F)c1 | Efficacy (Rattus norvegicus [14]): 44%; Efficacy (Rattus norvegicus [15]): 53%; clearance [11]: 0.31 mL/min/kg; bioavailability [12]: 46%; AUC/dose (Rattus norvegicus [13]): 111 µM·kg·h/mg
14 | 86% | 8400 nM | 450 nM | – | – | – | – | CS(=O)(=O)c1cc(C#N)ccc1C(=O)N1CCC(N(C2CC2)S(=O)(=O)c2cccc(C(F)(F)F)c2)CC1 | inhibition at 10 µM (hERG (KCNH2)): 66%
15 | – | – | 48 nM | 0.83 µM | 0.11 µM | 5.3% | 4.7% | C[C@H]1[C@H](N(C2CC2)S(=O)(=O)c2cccc(C(F)(F)F)c2)CN1C(=O)c1ccc(S(C)(=O)=O)cc1Cl (racemic) | AUC/dose (Rattus norvegicus [16]): 64 µM·kg·h/mg; AUC/dose (Rattus norvegicus [13]): 0.017 µM·kg·h/mg
